Assay [1] deals with Liver microsomes. The experiment in a line: Antioxidant activity in rat liver microsome assessed as inhibition of Fe2+-cysteine-induced lipid peroxidation after 15 mins. Type of assay: functional. The procedure, abridged: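 Rat liver microsomes (1.0 mg microsomal protein in 1 mL 0.1 M PBS, pH 7.4) incubated with […] cysteine plus test sample, 37 °C, 15 min; peroxidation started with 0.05 mM FeSO4. […] Vitamin E positive control.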

Assay [2] has as its system Bel-7402. Description: Cytotoxicity against human Bel7402 cells by MTT assay. Type of assay: functional, cell-based.
Assay [3] relates to Coxsackievirus. The experiment in a line: Antiviral activity against Coxsackievirus B3 infected in african green monkey Vero cells assessed as inhibition of virus-induced cytopathic effect. Type of assay: functional, organism-based. A digest of the protocol: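 Confluent Vero monolayers infected with 100 TCID50 Cox B3; 1 h adsorption at 37 °C, PBS wash, then maintenance medium (MEM + 2% FBS) ± graded compound concentrations at 37 °C. CPE scored once virus control reached 4+; IC50 by Reed and Muench. Ribavirin positive control.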

Assay [4] has as its system BGC-823. The experiment in a line: Cytotoxicity against human BGC823 cells by MTT assay. Type of assay: functional, cell-based.
Assay [5] has as its system HCT-8. The experiment in a line: Cytotoxicity against human HCT8 cells by MTT assay. Type of assay: functional, cell-based.
The test system of assay [6] is A549. Description: Cytotoxicity against human A549 cells by MTT assay. Type of assay: functional, cell-based.
Assay [7] relates to A2780. Description: Cytotoxicity against human A2780 cells by MTT assay. Type of assay: functional, cell-based.
Assay [8] relates to BV-2. Description: Inhibition of LPS-induced nitric oxide production in […] BV2 cells after 24 hrs by spectrophotometry. Type of assay: functional, cell-based. Particulars: Mus musculus, BV-2, 24 h. A digest of the protocol:
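BV2 microglial cells pre-cultured 24 h, then exposed to a range of concentrations and stimulated with E. coli 055:B5 LPS (300 ng/mL) for 24 h. Nitrite in the supernatant was measured with Griess reagent (1% sulfanilamide in 5% H3PO4 plus 0.1% N-(1-naphthyl)ethylenediamine, 1:1) for 20 min at room temperature, read at 550 nm against a sodium nitrite standard curve. Untreated cells served as negative control and curcumin as positive control.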

The source made the active and inactive calls. The calls are words filed in the database; no cut-off is given here.

Consider `COc1c(OC)c2nccc3c4ccccc4n(c1=O)c23` [4,5-DIMETHOXYCANTHIN-6-ONE], for which the 50% inhibitory concentration (IC50) result in assay [1] was “Not Active”; in assay [3], 7.4 µM. Besides, the outcome in assay [2], in assay [4], in assay [5], in assay [6] and in assay [7] was inactive.
With `Cc1cc2c(C(C)C)cc(O)c(C=O)c2cc1O`, the IC50 in assay [1] (read-out: IC50) was 14.7 µM; in assay [3] it was 1.4 µM. In addition, the outcome in assay [2], in assay [4], in assay [5], in assay [6] and in assay [7] was inactive.
With `CC1=C(O)C(=O)c2c(C)ccc3c(C)cnc1c23`, the results for the IC50 in assay [1] (read-out: IC50) and in assay [3] were 3.9 µM and over 20 µM, respectively. For the same compound, the result in assay [2], in assay [4], in assay [5], in assay [6] and in assay [7] was inactive.
`Oc1ccccc1CN1CCCCC1c1cccnc1` (racemic): the result in assay [2], in assay [4], in assay [5], in assay [6] and in assay [7] was inactive. For the same compound, the IC50 in assay [3] is over 20 µM.
On to VITAMIN E, for which the IC50 in assay [1] (read-out: IC50) is 54.2 µM.
Regarding `NC(=O)c1ncn([C@@H]2O[C@H](CO)[C@@H](O)[C@H]2O)n1` [RIBAVIRIN], the half-maximal inhibitory concentration (IC50) in assay [3] turned out to be 222 µM.
Compound `Oc1ccccc1CN1CCCC[C@H]1c1cccnc1` [(2S)-N-HYDROXYBENZYLANABASINE] gave an IC50 in assay [8] of 6.7 µM. Besides, the outcome in assay [2], in assay [4], in assay [5], in assay [6] and in assay [7] was inactive.
As for `Oc1ccccc1CN1CCCC[C@]1(O)c1cccnc1`, the result in assay [2], in assay [4], in assay [5], in assay [6] and in assay [7] was inactive.
With `CC1=C2OCC(C)c3ccc(C)c(c32)C(=O)C1=O` (stereo unspecified) [MANSONONE E], the figures for the IC50 in assay [1] (read-out: IC50) and in assay [3] were 45.7 µM and 4.7 µM, respectively. Also, the outcome in assay [2], in assay [4], in assay [5], in assay [6] and in assay [7] was inactive.
Turning to `C[C@@H]1CC[C@@H]2C(C)(C)O[C@@H]3[C@H](C)C(=O)C=C1[C@@]32O`, the result in assay [2], in assay [4], in assay [5], in assay [6] and in assay [7] was inactive.
As to `Oc1ccccc1CN1CCCCC1(O)c1cccnc1` (racemic), the outcome in assay [2], in assay [4], in assay [5], in assay [6] and in assay [7] was inactive. Moreover, the half-maximal inhibitory concentration (IC50) in assay [3] is over 20 µM.
On to `CC1=Cc2c(C(C)C)ccc(C)c2C(=O)C1=O`, for which the IC50 entry is “Not Active” in assay [1] and over 20 µM in assay [3]. The result in assay [2], in assay [4], in assay [5], in assay [6] and in assay [7] was inactive.
Take `Cc1cc2c(C(C)C)cc(O)c(C)c2cc1O`: the IC50 was 3.8 µM in assay [1] (read-out: IC50) and 10.1 µM in assay [3]. In addition, the result in assay [2], in assay [4], in assay [5], in assay [6] and in assay [7] was inactive.
Turning to `Cc1cc2c(C(C)C)ccc(C)c2cc1O`, the IC50 in assay [1] (read-out: IC50) amounted to 4.3 µM; in assay [3], 5.3 µM. For the same compound, the result in assay [2], in assay [4], in assay [5], in assay [6] and in assay [7] was inactive.
On to `CC1=C2OC[C@@H](C)c3c(O)cc(C)c(c32)C(=O)C1=O`, for which the IC50 in assay [1] (read-out: IC50) is 17.8 µM; in assay [3], 3.1 µM. Further, the result in assay [2], in assay [4], in assay [5], in assay [6] and in assay [7] was inactive.
Take `COC(=O)c1c(O)cc(C(C)C)c2cc(C)c(O)cc12`: the half-maximal inhibitory concentration (IC50) was determined as 4.9 µM in assay [1] (read-out: IC50) and 11.3 µM in assay [3]. Also, the result in assay [2], in assay [4], in assay [5], in assay [6] and in assay [7] was inactive.
On to `Cc1cc2c(cc1O)[C@@](C)(O)C(=O)C=C2C(C)C` [LACINILENE C], for which the half-inhibitory concentration (IC50) in assay [1] (read-out: IC50) was determined as 39.8 µM; in assay [3], 15.4 µM. Besides, the outcome in assay [2], in assay [4], in assay [5], in assay [6] and in assay [7] was inactive.
In assay [8], `Oc1ccccc1CN1CCCC[C@@H]1c1cccnc1` [(2R)-N-HYDROXYBENZYLANABASINE] gave a half-maximal inhibitory concentration (IC50) of over 20 µM. Further, the outcome in assay [2], in assay [4], in assay [5], in assay [6] and in assay [7] was inactive.
On to `Cc1cc2c(c(O)c1O)[C@@H](C)CC[C@@H]2C(C)C` [(1S,4R)-7,8-DIHYDROXYCALAMENENE], for which the IC50 result in assay [1] was “Not Active”; in assay [3], 7.4 µM. In addition, the outcome in assay [2], in assay [4], in assay [5], in assay [6] and in assay [7] was inactive.
As to `CO[C@]1(C)C(=O)C=C(C(C)C)c2cc(C)c(O)cc21`, the values for the IC50 in assay [1] (read-out: IC50) and in assay [3] were 23.8 µM and over 20 µM, respectively. Besides, the result in assay [2], in assay [4], in assay [5], in assay [6] and in assay [7] was inactive.
`COc1cc(/C=C/C(=O)CC(=O)/C=C/c2ccc(O)c(OC)c2)ccc1O` [CURCUMIN] registered a half-inhibitory concentration (IC50) in assay [8] of 3.1 µM.
In the case of `Oc1ccccc1CN1CCCC[C@@]1(O)c1cccnc1`, the result in assay [2], in assay [4], in assay [5], in assay [6] and in assay [7] was inactive.

The record behind these values is ChEMBL document CHEMBL2384959, “Sesquiterpenes and alkaloids from the roots of Alangium chinense” (J Nat Prod, 2013).
